Measured values published in ChEMBL document CHEMBL1126608.

What was measured:
[1] = molecular target: T1, Muscarinic acetylcholine receptor M2 (Homo sapiens) (UniProt P08172); test: Antagonist activity against muscarinic M2 receptor from guinea pig atria; format: functional; details: Cavia porcellus; target entry is the homologue from another species
T1 sequence (whole entry): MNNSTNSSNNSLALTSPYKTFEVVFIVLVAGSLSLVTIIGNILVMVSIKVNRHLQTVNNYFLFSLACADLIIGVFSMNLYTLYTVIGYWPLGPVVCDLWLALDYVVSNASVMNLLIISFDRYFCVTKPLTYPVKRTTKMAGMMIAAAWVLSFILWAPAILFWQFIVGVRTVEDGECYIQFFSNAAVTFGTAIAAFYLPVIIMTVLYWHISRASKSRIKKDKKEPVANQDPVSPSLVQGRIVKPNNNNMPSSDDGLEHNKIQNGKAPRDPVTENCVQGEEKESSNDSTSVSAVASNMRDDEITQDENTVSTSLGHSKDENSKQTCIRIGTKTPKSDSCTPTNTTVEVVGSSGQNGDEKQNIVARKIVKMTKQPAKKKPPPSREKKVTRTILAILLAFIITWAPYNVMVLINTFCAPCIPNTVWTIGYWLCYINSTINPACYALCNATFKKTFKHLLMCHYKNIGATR
In short: (§1)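 Isolated guinea pig right atria in Krebs-Henseleit buffer; cumulative carbachol concentration-rate response curves before and after at least three increasing antagonist concentrations (5-min preincubation). Responses as % of maximal carbachol-induced rate inhibition without antagonist.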

[2] = molecular target: Muscarinic acetylcholine receptor M3 (Cavia porcellus) (UniProt Q8VH26); test: Antagonist activity against muscarinic M3 receptor from guinea pig ileum; format: functional, tissue-based
Sequence of Muscarinic acetylcholine receptor M3 (Cavia porcellus) (Q8VH26 1-587): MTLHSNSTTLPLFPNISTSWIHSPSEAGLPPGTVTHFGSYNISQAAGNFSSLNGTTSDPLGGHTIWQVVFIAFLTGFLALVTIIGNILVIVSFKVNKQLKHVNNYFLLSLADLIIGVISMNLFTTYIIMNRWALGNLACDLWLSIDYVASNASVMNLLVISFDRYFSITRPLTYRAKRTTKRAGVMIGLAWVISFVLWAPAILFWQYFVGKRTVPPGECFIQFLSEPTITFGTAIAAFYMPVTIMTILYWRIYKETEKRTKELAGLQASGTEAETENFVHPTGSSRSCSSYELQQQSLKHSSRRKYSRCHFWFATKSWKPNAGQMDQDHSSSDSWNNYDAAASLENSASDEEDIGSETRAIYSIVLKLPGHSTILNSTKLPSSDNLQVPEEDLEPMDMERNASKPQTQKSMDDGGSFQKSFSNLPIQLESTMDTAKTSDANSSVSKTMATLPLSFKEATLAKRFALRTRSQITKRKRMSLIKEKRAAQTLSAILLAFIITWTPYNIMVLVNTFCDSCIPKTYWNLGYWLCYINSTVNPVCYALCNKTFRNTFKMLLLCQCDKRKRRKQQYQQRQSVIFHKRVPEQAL
In short: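 Longitudinal guinea pig ileum strips suspended in oxygenated Krebs buffer; carbachol concentration-response curves with or without at least three increasing antagonist concentrations (5-min preincubation). Contraction as % of maximal carbachol response without antagonist.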

[3] = molecular target: T2, Muscarinic acetylcholine receptor (Homo sapiens) (UniProt P20309+P08173+P11229+P08172+P08912); test: In vivo antimuscarinic activity to decrease carbachol-stimulated salivation in guinea pig; format: functional, organism-based; details: Cavia porcellus; target entry is the homologue from another species
In short: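 Guinea pigs dosed sc with various antagonist doses; 30 min later carbachol 0.1 mg/kg ip; ability to respond to agonist scored 5-10 min afterwards.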

[4] = molecular target: T2, Muscarinic acetylcholine receptor (Homo sapiens); details: Cavia porcellus
[5] = molecular target: T1, Muscarinic acetylcholine receptor M2 (Homo sapiens); test: Antagonist activity against muscarinic M2 receptor from guinea pig atria; Non competitive; format: functional; details: Cavia porcellus; filed as antagonist; target entry is the homologue from another species; in short: as §1
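Throughout, for ID50: in vivo guinea pig assay: antimuscarinic effect measured as reduced salivation after carbachol stimulation.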

## O=C(CN1CCN(Cc2ccco2)CC1)C(O)(c1ccccc1)C1CCC1 (stereo not given)
[1]
  Kb: > 30000 nM
[2]
  Kb: 750 nM

## CN1CCN(CC(=O)C(O)(c2ccccc2)C2CCCCC2)CC1 (stereo not given)
[3]
  ED50: 1.84 mg/kg
[1]
  Kb: 210 nM
[2]
  Kb: 15 nM

## O=C(CN1CCC(N2CCCC2)CC1)C(O)(c1ccccc1)C1CCC1 (stereo not given)
[1]
  Kb: 2440 nM
[2]
  Kb: > 10000 nM

## C#CCN1CCN(CC(=O)C(O)(c2ccccc2)C2CCCCC2)CC1 (stereo not given)
[1]
  Kb: 5670 nM
[2]
  Kb: 260 nM

## O=C(CN1CCC(N2CCCC2)CC1)C(O)(c1ccccc1)C1CCCCC1 (stereo not given)
[1]
  Kb: 4510 nM
[2]
  Kb: 349 nM

## Cc1ccccc1CN1CCN(CC(=O)C(O)(c2ccccc2)C2CCC2)CC1 (stereo not given)
[1]
  Kb: > 1000 nM
[2]
  Kb: 199 nM

## CCOC(=O)N1CCN(CC(=O)C(O)(c2ccccc2)C2CCCCC2)CC1 (stereo not given)
[1]
  Kb: > 30000 nM
[2]
  Kb: > 10000 nM

## COc1ccc(CN2CCN(CC(=O)C(O)(c3ccccc3)C3CCC3)CC2)cc1 (stereo not given)
[1]
  Kb: 263 nM
[4]
  ID50: 10.8 mg/kg
[2]
  Kb: 27.9 nM

## CCOc1ccccc1N1CCN(CC(=O)C(O)(c2ccccc2)C2CCC2)CC1 (stereo not given)
[1]
  Kb: > 10000 nM
[2]
  Kb: > 10000 nM

## O=C(CN1CCN(Cc2cccs2)CC1)C(O)(c1ccccc1)C1CCC1 (stereo not given)
[1]
  Kb: 491 nM
[4]
  ID50: 25 mg/kg
[2]
  Kb: 43.8 nM

## COc1cccc(CN2CCN(CC(=O)C(O)(c3ccccc3)C3CCC3)CC2)c1 (stereo not given)
[1]
  Kb: 136 nM
[2]
  Kb: 17 nM

## O=C(CN1CCN(Cc2ccc(Cl)cc2)CC1)C(O)(c1ccccc1)C1CCC1 (stereo not given)
[1]
  Kb: 515 nM
[4]
  ID50: 9.8 mg/kg
[2]
  Kb: 16 nM

## Cc1ccc(CN2CCN(CC(=O)C(O)(c3ccccc3)C3CCC3)CC2)cc1 (stereo not given)
[1]
  Kb: 82 nM
[4]
  ID50: 8.4 mg/kg
[2]
  Kb: 11 nM

## O=C(CN1CCN(Cc2ccccc2)CC1)C(O)(c1ccccc1)c1ccccc1
[1]
  Kb: 1460 nM
[4]
  ID50: > 100 mg/kg
[2]
  Kb: 6 nM

## O=C(CN1CCN(Cc2ccccc2)CC1)C(O)(c1ccccc1)C1CCCC1 (stereo not given)
[1]
  Kb: 78 nM
[4]
  ID50: 0.24 mg/kg
[2]
  Kb: 2.6 nM

## O=C(CN1CCN(C/C=C\c2ccccc2)CC1)C(O)(c1ccccc1)C1CCC1 (stereo not given)
[1]
  Kb: 2.3 nM
[4]
  ID50: 1.2 mg/kg
[2]
  Kb: 9.92 nM

## O=C(CN1CCN(Cc2ccccc2)CC1)C(O)(c1ccccc1)C1CC1 (stereo not given)
[1]
  Kb: 225 nM
[4]
  ID50: 9.9 mg/kg
[2]
  Kb: 24 nM

## O=C(CN1CCN(CCc2ccccc2)CC1)C(O)(c1ccccc1)C1CCC1 (stereo not given)
[1]
  Kb: > 1000 nM
[2]
  Kb: 302 nM

## O=C(CN1CCN(Cc2ccccc2)CC1)C(O)(c1ccccc1)C1CCCCC1 (stereo not given)
[1]
  Kb: 282 nM
[4]
  ID50: 4.38 mg/kg
[2]
  Kb: 12 nM

## O=C(CN1CCN(Cc2cccc(Cl)c2)CC1)C(O)(c1ccccc1)C1CCC1 (stereo not given)
[1]
  Kb: 380 nM
[4]
  ID50: 8.3 mg/kg
[2]
  Kb: 27 nM

## C=CCN1CCN(CC(=O)C(O)(c2ccccc2)C2CCC2)CC1 (stereo not given)
[1]
  Kb: 299 nM
[4]
  ID50: 20.4 mg/kg
[2]
  Kb: 60 nM

## CCCN1CCN(CC(=O)C(O)(c2ccccc2)C2CCC2)CC1 (stereo not given)
[1]
  Kb: 1190 nM
[4]
  ID50: 31.1 mg/kg
[2]
  Kb: 673 nM

## CN(C)CCNCC(=O)C(O)(c1ccccc1)C1CCCCC1 (stereo not given)
[3]
  ED50: 0.13 mg/kg
[1]
  Kb: 216 nM
[2]
  Kb: 5.5 nM

## C=C(C)CN1CCN(CC(=O)C(O)(c2ccccc2)C2CCC2)CC1 (stereo not given)
[3]
  ED50: 17 mg/kg
[1]
  Kb: 551 nM
[2]
  Kb: 100 nM

## O=C(CN1CCN(CC(=O)C(O)(c2ccccc2)C2CCC2)CC1)N1CCCC1 (stereo not given)
[1]
  Kb: > 3000 nM
[2]
  Kb: 210 nM

## O=C(CN1CCN(CC(=O)C(O)(c2ccccc2)C2CCC2)CC1)C(O)(c1ccccc1)C1CCC1 (stereo not given)
[1]
  Kb: > 1000 nM
[2]
  Kb: 207 nM

## CC(C)=CCN1CCN(CC(=O)C(O)(c2ccccc2)C2CCC2)CC1 (stereo not given)
[1]
  Kb: 305 nM
[4]
  ID50: 4.9 mg/kg
[2]
  Kb: 22 nM

## O=C(CN1CCN(C2CCC2)CC1)C(O)(c1ccccc1)C1CCC1 (stereo not given)
[1]
  Kb: 1800 nM
[4]
  ID50: 18.3 mg/kg
[2]
  Kb: 230 nM

## O=C(CN1CCN(CCO)CC1)C(O)(c1ccccc1)C1CCCCC1 (stereo not given)
[3]
  ED50: > 10 mg/kg
[1]
  Kb: 530 nM
[2]
  Kb: 53 nM

## C=CCN1CCN(CC(=O)C(O)(c2ccccc2)C2CCCCC2)CC1 (stereo not given)
[1]
  Kb: 425 nM
[4]
  ID50: 21 mg/kg
[2]
  Kb: 25.6 nM

## O=C(CN1CCN(c2ccc([N+](=O)[O-])cc2)CC1)C(O)(c1ccccc1)C1CCC1 (stereo not given)
[1]
  Kb: > 10000 nM
[2]
  Kb: > 10000 nM

## O=C(CN1CCN(Cc2ccc3c(c2)OCO3)CC1)C(O)(c1ccccc1)C1CCC1 (stereo not given)
[3]
  ED50: 4 mg/kg
[1]
  Kb: 45 nM
[2]
  Kb: 8 nM

## O=C(CN1CCC(O)CC1)C(O)(c1ccccc1)C1CCC1 (stereo not given)
[1]
  Kb: 2340 nM
[2]
  Kb: 472 nM

## O=C(CN1CCN(CCO)CC1)C(O)(c1ccccc1)C1CCC1 (stereo not given)
[1]
  Kb: 2350 nM
[4]
  ID50: 4.93 mg/kg
[2]
  Kb: 185 nM

## C=CCCN1CCN(CC(=O)C(O)(c2ccccc2)C2CCC2)CC1 (stereo not given)
[5]
  Kb: Non-competitive antagonist
[4]
  ID50: 27.2 mg/kg
[2]
  Kb: 35.6 nM

## O=C(CN1CCN(c2ccccc2)CC1)C(O)(c1ccccc1)C1CCC1 (stereo not given)
[1]
  Kb: > 30000 nM
[2]
  Kb: 624 nM

## CC(C)CC(O)(C(=O)CN1CCN(Cc2ccccc2)CC1)c1ccccc1 (stereo not given)
[1]
  Kb: > 3000 nM
[4]
  ID50: 43.4 mg/kg
[2]
  Kb: 171 nM

## O=C(CN1CCNCC1)C(O)(c1ccccc1)C1CCC1 (stereo not given)
[1]
  Kb: 940 nM
[4]
  ID50: 1.65 mg/kg
[2]
  Kb: 87 nM

## O=C(CN1CCN(Cc2ccc([N+](=O)[O-])cc2)CC1)C(O)(c1ccccc1)C1CCC1 (stereo not given)
[1]
  Kb: 2700 nM
[4]
  ID50: 21 mg/kg
[2]
  Kb: 105 nM

## O=C(CN1CCN(C(c2ccccc2)c2ccccc2)CC1)C(O)(c1ccccc1)C1CCC1 (stereo not given)
[1]
  Kb: > 100000 nM
[2]
  Kb: > 10000 nM

## N#CCN1CCN(CC(=O)C(O)(c2ccccc2)C2CCC2)CC1 (stereo not given)
[1]
  Kb: > 30000 nM
[4]
  ID50: 35.7 mg/kg
[2]
  Kb: 2710 nM

## CN1CCN(CC(=O)C(O)(c2ccccc2)C2CCC2)CC1 (stereo not given)
[1]
  Kb: 79 nM
[4]
  ID50: 0.72 mg/kg
[2]
  Kb: 13 nM

## COc1ccccc1N1CCN(CC(=O)C(O)(c2ccccc2)C2CCC2)CC1 (stereo not given)
[1]
  Kb: > 10000 nM
[2]
  Kb: > 10000 nM

## O=C(CN1CCN(Cc2ccccc2Cl)CC1)C(O)(c1ccccc1)C1CCC1 (stereo not given)
[1]
  Kb: > 10000 nM
[2]
  Kb: 56 nM
